For test [1], the system named is Staphylococcus aureus. Kind of test: Antibacterial activity against Staphylococcus aureus at 50 ug/ml after 24 hrs by agar well diffusion method. It is filed as functional. As to conditions: read-out: DIZ. The method, boiled down: (§1)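 Agar well diffusion. Nutrient plates swabbed with 24 h broth culture of the bacterium; 6 mm wells bored and loaded with DMSO solutions of compound (wells at 50 and 100 per well). Chloramphenicol positive control, DMSO negative control. Plates held 37 °C, 24 h; inhibition zone diameter (mm) measured, mean of duplicates.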
In general terms: In agar diffusion tests the substance spreads into inoculated agar from a disc or well.

The subject of test [2] is Staphylococcus aureus. Briefly: Antibacterial activity against Staphylococcus aureus at 100 ug/ml after 24 hrs by agar well diffusion method. It counts as functional. The following applies: read-out: DIZ. An outline of the steps:
as §1

For test [3], the system named is Bacillus subtilis. Kind of test: Antibacterial activity against Bacillus subtilis at 50 ug/ml after 24 hrs by agar well diffusion method. It counts as functional. As to conditions: read-out: DIZ. The method, boiled down:
as §1

The subject of test [4] is Bacillus subtilis. Briefly: Antibacterial activity against Bacillus subtilis at 100 ug/ml after 24 hrs by agar well diffusion method. It counts as functional. As to conditions: read-out: DIZ. The method, boiled down: as §1
The subject of test [5] is Pseudomonas aeruginosa. Briefly: Antibacterial activity against Pseudomonas aeruginosa at 50 ug/ml after 24 hrs by agar well diffusion method. It counts as functional. The following applies: read-out: DIZ. An outline of the steps:
as §1

Test [6] relates to Pseudomonas aeruginosa. Kind of test: Antibacterial activity against Pseudomonas aeruginosa at 100 ug/ml after 24 hrs by agar well diffusion method. The following applies: read-out: DIZ. It is filed as functional. An outline of the steps:
as §1

Test [7] concerns Klebsiella pneumoniae. Kind of test: Antibacterial activity against Klebsiella pneumoniae at 50 ug/ml after 24 hrs by agar well diffusion method. It counts as functional. As to conditions: read-out: DIZ. The method, boiled down: as §1
The subject of test [8] is Klebsiella pneumoniae. Kind of test: Antibacterial activity against Klebsiella pneumoniae at 100 ug/ml after 24 hrs by agar well diffusion method. It counts as functional. As to conditions: read-out: DIZ. An outline of the steps: as §1
The subject of test [9] is Aspergillus niger. Briefly: Antifungal activity against Aspergillus niger at 50 ug/ml after 48 hrs by agar well diffusion method. It counts as functional. As to conditions: read-out: DIZ. The method, boiled down:
(§2)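 Fungal agar well diffusion. Plates swabbed with fungal culture, 6 mm wells filled with DMSO solutions of compound (50 and 100 per well). Ketoconazole positive and DMSO negative controls. Plates incubated 28 °C for 48 h; zone of inhibition diameter (mm) read, average of duplicates.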

Test [10] has as its system Aspergillus niger. Briefly: Antifungal activity against Aspergillus niger at 100 ug/ml after 48 hrs by agar well diffusion method. It is filed as functional. As to conditions: read-out: DIZ. The method, boiled down:
as §2

Test [11] has as its system Penicillium chrysogenum. Briefly: Antifungal activity against Penicillium chrysogenum at 50 ug/ml after 48 hrs by agar well diffusion method. As to conditions: read-out: DIZ. It is filed as functional. The method, boiled down: as §2
The subject of test [12] is Penicillium chrysogenum. Briefly: Antifungal activity against Penicillium chrysogenum at 100 ug/ml after 48 hrs by agar well diffusion method. It is filed as functional. As to conditions: read-out: DIZ. The method, boiled down: as §2
Test [13] concerns Staphylococcus aureus. Kind of test: Antibacterial activity against Staphylococcus aureus after 24 hrs by broth dilution method. It counts as functional. The method, boiled down:
(§3)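 Broth dilution MIC. Test samples in DMSO added at increasing concentrations to tubes of nutrient broth cultures, incubated 37 °C for 24 h. Visible turbidity scored against NB control; solvent and no-sample controls included. MIC = lowest concentration preventing visible growth.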

Test [14] has as its system Bacillus subtilis. Kind of test: Antibacterial activity against Bacillus subtilis after 24 hrs by broth dilution method. It counts as functional. The method, boiled down:
as §3
A general note: Broth dilution looks for growth in wells or tubes with falling amounts of substance.

Test [15] relates to Pseudomonas aeruginosa. Kind of test: Antibacterial activity against Pseudomonas aeruginosa after 24 hrs by broth dilution method. It counts as functional. The method, boiled down: as §3
Test [16] concerns Klebsiella pneumoniae. Kind of test: Antibacterial activity against Klebsiella pneumoniae after 24 hrs by broth dilution method. It is filed as functional. The method, boiled down:
as §3

Test [17] deals with Aspergillus niger. Briefly: Antifungal activity against Aspergillus niger after 48 hrs by broth dilution method. It is filed as functional. An outline of the steps: (§4)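 Fungal MIC by broth dilution. Compounds dissolved in DMSO, added at rising concentrations to fungal culture tubes, incubated 28 °C for 48 h. Tubes read for visible turbidity alongside a solvent control; lowest concentration with no visible growth taken as MIC.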

In test [18] the test system is Penicillium chrysogenum. Briefly: Antifungal activity against Penicillium chrysogenum after 48 hrs by broth dilution method. It is filed as functional. The method, boiled down:
as §4

The test system of test [19] is Staphylococcus aureus. Kind of test: Bactericidal activity against Staphylococcus aureus after 24 hrs by broth dilution method. It counts as functional.
The subject of test [20] is Bacillus subtilis. Briefly: Bactericidal activity against Bacillus subtilis after 24 hrs by broth dilution method. It is filed as functional.
Test [21] relates to Pseudomonas aeruginosa. Briefly: Bactericidal activity against Pseudomonas aeruginosa after 24 hrs by broth dilution method. It is filed as functional.
Test [22] deals with Klebsiella pneumoniae. Briefly: Bactericidal activity against Klebsiella pneumoniae after 24 hrs by broth dilution method. It is filed as functional.
Test [23] has as its system Aspergillus niger. Briefly: Fungicidal activity against Aspergillus niger after 48 hrs by broth dilution method. It counts as functional.
Test [24] deals with Penicillium chrysogenum. Kind of test: Fungicidal activity against Penicillium chrysogenum after 48 hrs by broth dilution method. It is filed as functional.
Test [25] has as its system Bacillus subtilis. Briefly: Ratio of MBC to MIC for Bacillus subtilis after 24 hrs. It counts as functional.
Test [26] relates to Penicillium chrysogenum. Kind of test: Ratio of MFC to MIC for Penicillium chrysogenum after 48 hrs. It counts as functional.
Test [27] deals with A549. Kind of test: Cytotoxicity against human A549 cells up to 0.2 mM after 72 hrs by MTT assay. (Formazan colour is commonly taken as a measure of viable cells.)
For test [28], the system named is A549. Briefly: Cytotoxicity against human A549 cells after 72 hrs by MTT assay. It counts as functional, cell-based. The method, boiled down:
(§5)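 A549 lung carcinoma cells, 5 × 10⁴ per well, in DMEM with 10% FBS and antibiotics at 37 °C, 5% CO₂. After 3–4 h attachment, compound added at various concentrations for 72 h. MTT then added for 3 h, formazan dissolved in DMSO, absorbance read at 550 nm. Triplicate wells, three independent experiments; IC50 derived by curve fitting.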

The test system of test [29] is A549. Kind of test: Cytotoxicity against human A549 cells assessed as decrease in viability at 100 to 200 uM after 72 hrs by MTT assay. It is filed as functional, cell-based. The method, boiled down:
as §5

Test [30] has as its system A549. Kind of test: Cytotoxicity against human A549 cells assessed as viability at 12.5 uM after 72 hrs by MTT assay. It is filed as functional. The following applies: A549, 72 h, read-out: Activity. An outline of the steps:
as §5

Here are results for two compounds from ChEMBL document CHEMBL2040768, “Synthesis, antimicrobial and cytotoxic activities of sulfone linked bis heterocycles” (Eur J Med Chem, 2012).

≈ marks a conversion by molar mass, not a printed value. Calls of active or inactive are those of the source.

As to `Nn1c(CS(=O)(=O)/C=C/S(=O)(=O)c2ccc(Cl)cc2)nnc1CS(=O)(=O)Nc1ccc(Cl)cc1`, the zone of inhibition at 50 µg/mL in [1] is 32 mm; in test [3], 36 mm; in [5], 31 mm; in test [7] it was 39 mm; in test [9], 32 mm; in test [11] it was 35 mm. Further, the zone of inhibition at 100 µg/mL in [2] is 35 mm; in test [4], 38 mm; in [6], 33 mm; in test [8], 40 mm; in test [10], 34 mm; in test [12], 38 mm. In addition, the minimum inhibitory concentration (MIC) in test [13] was found to be 12.5 µg/mL (≈ 22.1 µM); in [14], 12.5 µg/mL (≈ 22.1 µM); in test [15] it was 12.5 µg/mL (≈ 22.1 µM); in test [16], 25 µg/mL (≈ 44.1 µM); in test [17], 12.5 µg/mL (≈ 22.1 µM); in test [18], 25 µg/mL (≈ 44.1 µM). Further, the minimum bactericidal concentration (MBC) in test [19] amounted to 50 µg/mL (≈ 88.3 µM); in test [20], 25 µg/mL (≈ 44.1 µM); in test [21], 50 µg/mL (≈ 88.3 µM); in [22], 100 µg/mL (≈ 177 µM). Moreover, the MFC in test [23] turned out to be 100 µg/mL (≈ 177 µM); in test [24] it was 50 µg/mL (≈ 88.3 µM). For the same compound, the Ratio in [25] and in [26] was 2 each time. Besides, in [27], the result was inactive.

With `O=S(=O)(/C=C/S(=O)(=O)c1ccc(Cl)cc1)Cc1nnc(CS(=O)(=O)Nc2ccc(Cl)cc2)o1`, the zone of inhibition at 50 µg/mL in test [1] came to 14 mm; in test [3], 15 mm; in test [5], 16 mm; in test [7], 15 mm; in [9], 19 mm; in test [11], 21 mm. The zone of inhibition at 100 µg/mL in [2] was 17 mm; in [4], 17 mm; in [6], 19 mm; in test [8], 17 mm; in [10], 22 mm; in test [12], 25 mm. The Activity entry in test [28] is “Dose-dependent effect”. The same compound showed an IC50 in test [28] (A549, 72 h) of 31.7 µM. Further, the result in test [29] was Active. Besides, the viability at 12.5 µM in test [30] was more than 75%.

Broadly, the MIC is the smallest concentration in the dilution series that meets the test's criterion for growth inhibition. A high value points to a need for much substance. A word on the MBC: it is the lowest tested concentration that kills the bacteria rather than only halting them. A lower MBC goes with more potent killing. As usually defined, the MFC is the lowest tested concentration that kills the fungus rather than only halting it. High values mean less potent killing, low ones more potent killing. As a reminder, the IC50 is the point on the concentration scale where inhibition reaches its midpoint.
